The source made the active and inactive calls. No cut-off for these calls is given here.

One data set has as its system Leishmania amazonensis. Nature of the data set: Antileishmanial activity against Leishmania amazonensis MHOM/BR/1973/M2269 promastigotes after 24 hrs by MTT assay. The format is functional, organism-based. The conditions noted are these: MHOM/BR/1973/M2269, 24 h. An outline of the steps: (§1)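 Promastigotes (L. amazonensis, L. infantum; 26 °C, M199 with 20% heat-inactivated FBS, hemin, adenine, L-glutamine, plus 5% human urine for L. infantum) or T. cruzi Y epimastigotes (LIT with hemin, 10% FCS, 28 °C). Exposed to a series of concentrations for 24 h. Viability read by MTT. EC50 from sigmoidal fit of concentration–response. Triplicates, repeated two or three times.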

Data set [1] can be described thus: Selectivity index, ratio of MDL50 for human HepG2 cells to IC50 for drug-sensitive blood stage Plasmodium falciparum 3D7. The format is toxicity. The conditions noted are these: HepG2 cells versus blood stage Plasmodium falciparum 3D7, read-out: Selectivity Index.
Data set [2] in a line: Cytotoxicity against human HepG2 cells after 24 hrs by MTT assay. In kind it is cell-based. The conditions noted are these: read-out: MDL50. In short, it runs like this: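 HepG2 cells grown in RPMI-1640 with 10% FBS, seeded at 5 × 10^3 cells/well and allowed to adhere for 18 h. Exposed to 1,000–1 μg/mL for 24 h at 37 °C, 5% CO2. MTT (5 mg/mL stock) added for 3 h, formazan dissolved in DMSO, absorbance read at 570 and 630 nm. Viability expressed as % of untreated control after background subtraction.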

The next data set concerns Leishmania infantum. Put plainly: Antileishmanial activity against Leishmania infantum MHOM/BR/1972/LD promastigotes after 24 hrs by MTT assay. The format is functional, organism-based. In short, it runs like this:
as §1
In general terms: Tetrazolium dyes change colour on reduction, which living cells bring about.

The subject of a further data set is Trypanosoma cruzi. Nature of the data set: Antitrypanosomal activity against Trypanosoma cruzi Y epimastigotes after 24 hrs by MTT assay. The format is functional, organism-based. An outline of the steps:
as §1

Data set [3] concerns Plasmodium falciparum. Nature of the data set: Antiplasmodial activity against drug-sensitive blood stage Plasmodium falciparum 3D7 by SYBR green 1 staining based fluorescence assay. The format is functional, organism-based. In short, it runs like this: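 Sorbitol-synchronized ring-stage 3D7 exposed to a range of concentrations (samples in 0.05% DMSO), in triplicate. Then lysed with Tris/EDTA/saponin/Triton buffer containing SYBR Green I (1:20000) for 30 min. IC50 from curve fitting against untreated growth.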

Another data set has as its system HepG2. Nature of the data set: Cytotoxicity against human HepG2 cells assessed as morphological changes at 10 uM by microscopic method. The conditions noted are these: hepg2, 10 µM. In kind it is cell-based. An outline of the steps:
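HepG2 cells treated at 10 μM for 24 h. Microscopic morphology compared with untreated cells.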

Data set [4] concerns Plasmodium falciparum. Put plainly: Antiplasmodial activity against chloroquine/cycloguanil/pyrimethamine-resistant blood stage Plasmodium falciparum K1 by SYBR green 1 staining based fluorescence assay. The format is functional, organism-based. In short, it runs like this: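 Freshly sorbitol-synchronized ring stages were exposed in triplicate to a concentration series, solubilized in 0.05% DMSO (v/v), alongside sample-free cultures. Cells were lysed for 30 min in 20 mM Tris pH 7.5, 5 mM EDTA, 0.008% saponin and 0.08% Triton X-100 with SYBR green I (1:20000). IC50 was obtained by curve fitting against untreated growth.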

For data set [5], the system named is Plasmodium falciparum. Put plainly: Antiplasmodial activity against drug-sensitive blood stage Plasmodium falciparum 3D7 ring forms assessed as morphological changes at 10 times IC50 after 8 to 16 hrs by microscopic analysis. In kind it is functional, organism-based. In short, it runs like this: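 Morphology examined by microscopy at 0, 8, 16 and 32 h post-synchronization. Three independent experiments.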

Data set [6] relates to Plasmodium falciparum. Put plainly: Antiplasmodial activity against chloroquine/cycloguanil/pyrimethamine-resistant blood stage Plasmodium falciparum K1 assessed as morphological changes at 10 times IC50 after 8 to 16 hrs by microscopic analysis. The format is functional, organism-based. In short, it runs like this: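 Highly synchronized blood-stage parasites were kept under continuous treatment, with a DMSO-treated control. Morphology was examined by microscopy at 0, 8, 16 and 32 h post-synchronization. Images are representative of three independent experiments.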

The subject of data set [7] is Plasmodium falciparum. Nature of the data set: Synergistic antiplasmodial activity against drug-sensitive blood stage Plasmodium falciparum 3D7 in presence of artesunate. In kind it is functional. An outline of the steps: (§2)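 Each drug's stock was made in complete medium so that the final concentration approximates its IC50 after 3–4 twofold dilutions. Stocks were mixed v/v at ratios ranging from 0:5 to 5:0 and serially diluted two-fold to seven concentrations. FIC50 was computed for each drug and summed as ΣFIC50.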

Data set [8] concerns Plasmodium falciparum. Nature of the data set: Synergistic antiplasmodial activity against chloroquine/cycloguanil/pyrimethamine-resistant blood stage Plasmodium falciparum K1 in presence of artesunate. In kind it is functional. In short, it runs like this:
as §2

For the compound `O=C(NCCCCNCCCNC(=O)c1cc(Br)c(Br)[nH]1)c1cc(Br)c(Br)[nH]1`, the EC50 with Leishmania amazonensis, in the data set on Leishmania infantum and in the data set with Trypanosoma cruzi was > 100 µM throughout. Also, in data set [1], the selectivity ratio is 15. The CC50 at 24 h in [2] came to 16 µM. The IC50 with Plasmodium falciparum [3] was found to be 1 µM; in the data set on Plasmodium falciparum [4], 1.1 µM. Moreover, the Activity result in the data set with HepG2 was “Non-Toxic”. In addition, the outcome in the data set on Plasmodium falciparum [5] and with Plasmodium falciparum [6] was Active. The “fractional inhibitory concentration index (FICI)” value in the data set with Plasmodium falciparum [7] and with Plasmodium falciparum [8] was 1 throughout.

What is called EC50 is the concentration that produces a half-maximal response. The term IC50 denotes the point on the concentration scale where inhibition reaches its midpoint. Read a high IC50 as weaker potency in that assay.

These data come from ChEMBL document CHEMBL4130608, “Isolation, Derivative Synthesis, and Structure-Activity Relationships of Antiparasitic Bromopyrrole Alkaloids from the Marine Sponge Tedania brasiliensis” (J Nat Prod, 2018).
